Data on 9 molecules can be found in ChEMBL document CHEMBL2163314, “Potent aminocyclitol glucocerebrosidase inhibitors are subnanomolar pharmacological chaperones for treating gaucher disease” (J Med Chem, 2012).

In data set [1] the target is T1, Lysosomal acid glucosylceramidase (Homo sapiens, UniProt P04062).
T1 sequence (P04062 whole entry): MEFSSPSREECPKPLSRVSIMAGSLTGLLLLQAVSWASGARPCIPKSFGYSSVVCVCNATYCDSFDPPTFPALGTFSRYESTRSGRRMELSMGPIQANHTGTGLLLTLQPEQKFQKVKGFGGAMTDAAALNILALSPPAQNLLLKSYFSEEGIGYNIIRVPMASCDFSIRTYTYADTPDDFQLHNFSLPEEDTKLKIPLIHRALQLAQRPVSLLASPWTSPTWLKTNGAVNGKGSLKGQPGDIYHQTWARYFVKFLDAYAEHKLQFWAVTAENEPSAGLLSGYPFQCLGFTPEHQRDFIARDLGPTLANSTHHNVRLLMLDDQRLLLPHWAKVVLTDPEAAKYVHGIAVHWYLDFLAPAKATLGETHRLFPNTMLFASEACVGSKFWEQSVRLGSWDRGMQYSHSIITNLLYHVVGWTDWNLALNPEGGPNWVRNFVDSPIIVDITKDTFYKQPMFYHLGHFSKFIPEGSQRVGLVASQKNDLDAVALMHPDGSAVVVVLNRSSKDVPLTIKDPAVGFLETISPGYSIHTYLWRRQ
Kind of data set: Competitive inhibition of recombinant Imiglucerase using 4-methylumbelliferyl-beta-D-glucopyranoside as substrate preincubated for 30 mins before substrate addition at pH 7.0 Lineweaver-Burk plot assay.

Data set [2] addresses T2, Beta-galactosidase (Homo sapiens) (UniProt P16278).
T2 sequence (whole entry): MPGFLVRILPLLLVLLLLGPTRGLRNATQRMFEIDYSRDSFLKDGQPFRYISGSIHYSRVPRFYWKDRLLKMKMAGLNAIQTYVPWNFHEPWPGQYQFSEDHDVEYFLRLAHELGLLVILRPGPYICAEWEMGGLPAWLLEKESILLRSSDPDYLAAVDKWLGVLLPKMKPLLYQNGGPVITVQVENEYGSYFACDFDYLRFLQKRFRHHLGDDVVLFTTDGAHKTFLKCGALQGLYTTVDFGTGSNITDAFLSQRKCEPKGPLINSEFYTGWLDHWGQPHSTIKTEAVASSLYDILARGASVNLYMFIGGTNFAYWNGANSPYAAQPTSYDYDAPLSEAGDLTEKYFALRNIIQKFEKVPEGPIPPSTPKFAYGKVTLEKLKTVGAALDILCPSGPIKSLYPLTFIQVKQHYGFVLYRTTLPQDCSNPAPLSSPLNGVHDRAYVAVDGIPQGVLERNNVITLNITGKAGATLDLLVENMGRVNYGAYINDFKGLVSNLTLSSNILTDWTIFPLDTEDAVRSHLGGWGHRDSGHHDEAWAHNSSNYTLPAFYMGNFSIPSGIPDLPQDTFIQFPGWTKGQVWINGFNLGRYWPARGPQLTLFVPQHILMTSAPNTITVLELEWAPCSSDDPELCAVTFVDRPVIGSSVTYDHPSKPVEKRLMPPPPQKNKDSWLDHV
Put plainly: Inhibition of lysosomal beta-galactosidase in human fibroblast at 50 uM after 24 hrs. An outline of the steps:
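Wild-type human fibroblasts (DMEM, 10% FBS, passages 14–30) were plated overnight, then exposed to compound in fresh medium for 24 h at 37 °C, 5% CO2. Lysosomal enzyme activity was then assayed in intact monolayers after the medium was removed. Triplicate determinations.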

In data set [3] the target is T1, Lysosomal acid glucosylceramidase. Kind of data set: Competitive inhibition of recombinant Imiglucerase using 4-methylumbelliferyl-beta-D-glucopyranoside as substrate preincubated for 30 mins before substrate addition at pH 7.0 by Dixon plot assay.
For data set [4] the target is unchanged. Put plainly: Competitive inhibition of recombinant Imiglucerase using 4-methylumbelliferyl-beta-D-glucopyranoside as substrate preincubated for 30 mins before substrate addition at pH 5.2 by Dixon plot assay.
Data set [5] is described as follows: Stabilization of recombinant imiglucerase at 1 uM at 48 degC after 60 mins by fluorimetry relative to incubation at 37 degC. An outline of the steps:
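Imiglucerase (2 mg/mL aliquots) heated at 48 °C with compound, three concentrations. At set times, residual activity measured with 4 mM 4-MU-β-glucoside (McIlvaine pH 5.2, Triton X-100, taurocholate) after acetate-phosphate pH 5.0, 10 min at 37 °C. Read at 355/460 nm. Ratio is relative enzymatic activity, inhibitor vs control, taken at 60 min. Activity relative to unheated (37 °C) enzyme; triplicate.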

The target of data set [6] is T3, Beta-galactosidase (Bos taurus) (UniProt Q58D55).
T3 sequence (whole entry): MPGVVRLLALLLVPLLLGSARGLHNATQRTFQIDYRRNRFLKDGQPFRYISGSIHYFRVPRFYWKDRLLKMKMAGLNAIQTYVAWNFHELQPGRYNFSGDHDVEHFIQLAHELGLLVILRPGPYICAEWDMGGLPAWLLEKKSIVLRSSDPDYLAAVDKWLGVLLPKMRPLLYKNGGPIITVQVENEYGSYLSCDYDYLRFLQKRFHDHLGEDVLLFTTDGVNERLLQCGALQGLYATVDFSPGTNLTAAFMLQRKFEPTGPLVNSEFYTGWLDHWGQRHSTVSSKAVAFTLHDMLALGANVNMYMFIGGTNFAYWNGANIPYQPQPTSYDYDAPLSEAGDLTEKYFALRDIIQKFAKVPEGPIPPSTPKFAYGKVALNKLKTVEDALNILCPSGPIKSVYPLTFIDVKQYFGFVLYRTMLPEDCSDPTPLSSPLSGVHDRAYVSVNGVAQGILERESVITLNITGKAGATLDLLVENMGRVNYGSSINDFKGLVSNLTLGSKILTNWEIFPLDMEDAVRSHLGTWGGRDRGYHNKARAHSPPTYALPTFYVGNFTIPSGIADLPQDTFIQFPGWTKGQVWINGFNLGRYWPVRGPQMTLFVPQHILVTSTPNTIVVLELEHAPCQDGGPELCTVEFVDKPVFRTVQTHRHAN
Put plainly: Inhibition of bovine liver beta-galactosidase at 100 uM.

A short description of data set [7]: Cytotoxicity against human fibroblasts at 50 uM. Format: cell-based. To be noted: fibroblast.
Data set [8] concerns the target T4, Alpha-galactosidase A (Homo sapiens) (UniProt P06280).
T4 sequence (whole entry): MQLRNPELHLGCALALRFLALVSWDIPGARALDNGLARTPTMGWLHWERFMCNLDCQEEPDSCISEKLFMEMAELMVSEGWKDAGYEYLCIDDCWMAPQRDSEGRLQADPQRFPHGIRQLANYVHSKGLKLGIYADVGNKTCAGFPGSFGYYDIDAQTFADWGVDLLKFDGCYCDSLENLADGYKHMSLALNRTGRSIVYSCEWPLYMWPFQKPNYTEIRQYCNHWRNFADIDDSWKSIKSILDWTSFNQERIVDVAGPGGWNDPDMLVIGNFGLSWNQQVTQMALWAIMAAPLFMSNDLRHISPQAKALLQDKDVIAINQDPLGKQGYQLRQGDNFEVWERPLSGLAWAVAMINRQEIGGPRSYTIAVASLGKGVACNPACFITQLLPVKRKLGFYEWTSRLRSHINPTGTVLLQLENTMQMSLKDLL
Kind of data set: Inhibition of lysosomal alpha-galactosidase in human fibroblast at 5 uM after 24 hrs.

pIC50: −log10 of the molar value. The source made the active and inactive calls. The rule behind the calls is not given here.

Take `CCCCCCCCCN[C@H]1[C@H](O)[C@@H](O)[C@H](O)[C@@H](O)[C@H]1OC.Cl`: the negative logarithm of the IC50 (pIC50) (as a rule, the IC50 on a negative log10 scale, so that one unit is a factor of ten) is 7.72 in data set [1], 7.72 in data set [3] and 6.89 in data set [4]. For the same molecule, the inhibition (as a rule, the change of the read-out against control, counted positive when it falls) in data set [2] was “inactive”. Moreover, the Ratio in data set [5] stood at 2.

Consider `CCCCCCCCCO[C@H]1[C@@H](N)[C@H](O)[C@@H](O)[C@H](O)[C@H]1O.Cl`, for which the values for the pIC50 in data set [1], in data set [3] and in data set [4] were 6.92, 6.92 and 6.35, respectively. Also, in data set [2], the inhibition entry is “inactive”. In addition, the inhibition in data set [6] was found to be 74%. In addition, in data set [5], the Ratio is 2.2.

Regarding `CCCCCCCCCN[C@H]1[C@H](O)[C@@H](O)[C@H](O)[C@@H](O)[C@@H]1O`, the negative-log IC50 (pIC50) was 6.11 in data set [1], 6.11 in data set [3] and 5.41 in data set [4]. Further, the inhibition result in data set [2] is “inactive”.

For `CCCCCCCCCN[C@H]1[C@H](O)[C@@H](O)[C@H](O)[C@@H](O)[C@@H]1OCCCCCCCCC.Cl`, the pIC50 in data set [1] was 6.77; in data set [3] it was 6.77; in data set [4], 6.17. The Activity entry in data set [7] is “Toxic”. The inhibition in data set [8] was less than 16%. Also, the Ratio in data set [5] came to 5.2.

For the molecule `CCCCCCCCCN[C@H]1[C@H](O)[C@@H](O)[C@H](O)[C@@H](O)[C@@H]1OC.Cl`, the negative-log IC50 (pIC50) is 6.17 in data set [1], 6.17 in data set [3] and 5.36 in data set [4]. Besides, in data set [2], the inhibition entry was “inactive”.

Turning to `CCCCCCCCCN[C@@H]1[C@H](O)[C@@H](O)[C@H](O)[C@@H](O)[C@@H]1O`, the negative logarithm of the IC50 (pIC50) in data set [1] was 4.60; in data set [3], 4.60; in data set [4] it was 4.28. Also, the inhibition entry in data set [2] was “inactive”. Moreover, the inhibition in data set [6] worked out at 74%.

For the molecule `CCCCCCCCCN[C@@H]1[C@H](O)[C@H](O)[C@@H](O)[C@H](O)[C@H]1O.Cl`, the pIC50 in data set [1] is 7.60; in data set [3], 7.60; in data set [4], 7.10. In addition, the inhibition result in data set [2] was “inactive”. For the same molecule, the Ratio in data set [5] was 5.

On to `CCCCCCCCCN(CCCCCCCCC)[C@@H]1[C@H](O)[C@H](O)[C@@H](O)[C@H](O)[C@H]1O.Cl`, for which the pIC50 in data set [1] was 6.28; in data set [3], 6.28; in data set [4], 5.76. For the same molecule, the Activity entry in data set [7] is given as “Toxic”. The molecule further showed an inhibition in data set [8] of less than 16%. In addition, the Ratio in data set [5] was found to be 1.2.

Consider `CCCCCCCCCN[C@H]1[C@H](O)[C@@H](O)[C@H](O)[C@@H](O)[C@H]1OCCCCCCCCC.Cl`, for which the values for the pIC50 in data set [1], in data set [3] and in data set [4] were 8.30, 8.30 and 8.40, respectively. Further, the Activity entry in data set [7] was “Toxic”. Also, the inhibition entry in data set [8] was “inactive”. Also, the inhibition in data set [6] is 74%. Moreover, the Ratio in data set [5] came to 29.
